Measured values taken from ChEMBL document CHEMBL1268918, “1,3-Benzoxazole-4-carbonitrile as a novel antifungal scaffold of β-1,6-glucan synthesis inhibitors” (Bioorg Med Chem, 2010).
≈ marks a conversion by molar mass, not a printed value.

Tests used:
Pichia kudriavzevii [1] = test: Antifungal activity against Candida krusei ATCC 44507 assessed as concentration required to 80% growth inhibition using alamar blue staining after 18 to 72 hrs by microdilution method; type: functional
Outline: (§1)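 Serial dilution in YPD medium (1% yeast extract, 2% peptone, […]), incubated at 37 °C. Inoculum was 1×10³–1×10⁴ cells/mL and incubation 18–72 h, both chosen per strain. MIC-1 is the lowest concentration giving 80% inhibition relative to a drug-free control.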

Nakaseomyces glabratus [2] = test: Antifungal activity against Candida glabrata ATCC 48435 assessed as concentration required to 80% growth inhibition using alamar blue staining after 18 to 72 hrs by microdilution method; type: functional; outline: as §1
Candida tropicalis [3] = test: Antifungal activity against Candida tropicalis ATCC 44508 assessed as concentration required to 80% growth inhibition using alamar blue staining after 18 to 72 hrs by microdilution method; type: functional; settings: read-out: MIC; outline: as §1
[4] = Solubility in water at pH 6.8; type: physicochemical
[5] = Octanol-phosphate buffer partition coefficient, log D of the compound at pH 7.4; type: physicochemical
Outline: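 Compound was shaken 30 min in equal volumes of n-octanol and phosphate-buffered saline at pH 7.4, then centrifuged at 3000 rpm for 10 min. Each layer was assayed by LC/MS, and log D was taken from the partition ratio.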

Candida albicans [6] = test: Antifungal activity against FLCZ-susceptible Candida albicans ATCC 90028 assessed as concentration required to 80% growth inhibition using alamar blue staining after 18 to 72 hrs by microdilution method; type: functional
Outline: (§2)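 Serial broth microdilution in YPD medium (1% yeast extract, 2% peptone, […]). Starting cell density (1 × 10³–1 × 10⁴ cells/mL) and incubation time (18–72 h) were set per strain by growth speed. MIC-1 is the lowest drug concentration giving 80% growth inhibition relative to the drug-free control.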

Candida albicans [7] = test: Antifungal activity against FLCZ-resistant Candida albicans ATCC MYA-573 assessed as concentration required to 80% growth inhibition using alamar blue staining after 18 to 72 hrs by microdilution method; type: functional; outline: as §2
Nakaseomyces glabratus [8] = test: Antifungal activity against Candida glabrata ATCC 48435 assessed as concentration required to 50% growth inhibition using alamar blue staining after 18 to 72 hrs by microdilution method; type: functional
Outline: (§3)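 Serial broth microdilution in RPMI 1640 with 0.165 M MOPS. Inoculum was 1×10³–1×10⁴ cells/mL and incubation ran 18–72 h, both set per strain by growth rate, at 30 °C. MIC-2 is the lowest drug concentration giving 50% growth inhibition versus a drug-free control.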

Saccharomyces cerevisiae = test: Antifungal activity against Saccharomyces cerevisiae YPH500 assessed as concentration required to 50% growth inhibition using alamar blue staining after 18 to 72 hrs by microdilution method; type: functional; outline: as §3
Candida albicans [9] = test: Antifungal activity against Candida albicans ATCC 24433 assessed as concentration required to 50% growth inhibition using alamar blue staining after 18 to 72 hrs by microdilution method; type: functional; outline: as §3
Candida tropicalis [10] = test: Antifungal activity against Candida tropicalis IAM 4965 assessed as concentration required to 50% growth inhibition using alamar blue staining after 18 to 72 hrs by microdilution method; type: functional; outline: as §3
Pichia kudriavzevii [11] = test: Antifungal activity against Candida krusei ATCC 44507 assessed as concentration required to 50% growth inhibition using alamar blue staining after 18 to 72 hrs by microdilution method; type: functional; outline: as §3
[12] = Metabolic stability in human liver microsomes at 1 uM after 30 mins; type: ADME, Microsome; settings: read-out: Stability
Outline: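 Compound was preincubated with human liver microsomes (0.5 mg/mL protein) in sodium phosphate buffer pH 7.4 for 20 min at 37 °C. NADPH started the reaction, and MeOH stopped it after 30 min. Samples were centrifuged at 4 °C, and parent loss was quantified by LC/MS/MS.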

Structure (SMILES): Cc1nc2c(C#N)c(C)c(-c3ccccc3)c(N3CC[C@H](N(C)C)C3)c2o1
- MIC (Pichia kudriavzevii [1]): 4 µg/mL (≈ 11.1 µM)
- MIC (Nakaseomyces glabratus [2]): 0.25 µg/mL (≈ 0.694 µM)
- MIC (Candida tropicalis [3]): 0.25 µg/mL (≈ 0.694 µM)
- solubility [4]: 120 µg/mL (≈ 333 µM)
- logD [5]: 3.3
- MIC (Candida albicans [6]): 2 µg/mL (≈ 5.55 µM)
- MIC (Candida albicans [7]): 2 µg/mL (≈ 5.55 µM)

Structure (SMILES): CN(C)[C@H]1CCN(c2c(-c3ccccc3)cc(C#N)c3oc(C(C)(C)C)nc23)C1
- MIC (Nakaseomyces glabratus [8]): > 4 µg/mL
- MIC (Saccharomyces cerevisiae): 4 µg/mL (≈ 10.3 µM)
- MIC (Candida albicans [9]): > 4 µg/mL
- MIC (Candida tropicalis [10]): > 4 µg/mL
- MIC (Pichia kudriavzevii [11]): > 16 µg/mL

Structure (SMILES): Cc1c(C#N)c2c(c(N3CC[C@H](N(C)C)C3)c1-c1ccccc1)OCC(C(C)(C)C)=N2
- MIC (Nakaseomyces glabratus [8]): 8 µg/mL (≈ 19.2 µM)
- solubility [4]: 56 µg/mL (≈ 134 µM)
- logD [5]: 4.4
- MIC (Saccharomyces cerevisiae): 8 µg/mL (≈ 19.2 µM)
- MIC (Candida albicans [9]): > 16 µg/mL
- MIC (Candida tropicalis [10]): 16 µg/mL (≈ 38.4 µM)
- MIC (Pichia kudriavzevii [11]): > 16 µg/mL

Structure (SMILES): Cc1c(-c2ccccc2)c(N2CC[C@H](N(C)C)C2)c2oc(N)nc2c1C#N
- MIC (Pichia kudriavzevii [1]): 2 µg/mL (≈ 5.53 µM)
- MIC (Nakaseomyces glabratus [2]): 0.125 µg/mL (≈ 0.346 µM)
- MIC (Candida tropicalis [3]): 0.5 µg/mL (≈ 1.38 µM)
- solubility [4]: 18 µg/mL (≈ 49.8 µM)
- logD [5]: 3.3
- MIC (Candida albicans [6]): 1 µg/mL (≈ 2.77 µM)
- MIC (Candida albicans [7]): 2 µg/mL (≈ 5.53 µM)

Structure (SMILES): Cc1c(-c2ccccc2)c(N2CC[C@H](N(C)C)C2)c2oc(C3CCCC3)nc2c1C#N
- MIC (Pichia kudriavzevii [1]): 2 µg/mL (≈ 4.82 µM)
- MIC (Nakaseomyces glabratus [2]): 0.032 µg/mL (≈ 0.0772 µM)
- MIC (Candida tropicalis [3]): 0.063 µg/mL (≈ 0.152 µM)
- solubility [4]: < 2 µg/mL
- logD [5]: 4.9
- MIC (Candida albicans [6]): 0.125 µg/mL (≈ 0.302 µM)
- MIC (Candida albicans [7]): 0.125 µg/mL (≈ 0.302 µM)

Structure (SMILES): Cc1c(-c2ccccc2)c(N2CC[C@H](N(C)C)C2)c2oc(C(C)(C)C)nc2c1C#N.Cl
- remaining at 0.5 h, 1 µM [12]: 6%
- MIC (Nakaseomyces glabratus [8]): ≤ 0.016 µg/mL
- MIC (Pichia kudriavzevii [1]): 2 µg/mL
- MIC (Nakaseomyces glabratus [2]): 0.063 µg/mL
- MIC (Candida tropicalis [3]): 0.032 µg/mL
- solubility [4]: 5 µg/mL
- logD [5]: 4.6
- MIC (Saccharomyces cerevisiae): ≤ 0.016 µg/mL
- MIC (Candida albicans [6]): 0.063 µg/mL
- MIC (Candida albicans [9]): 4 µg/mL
- MIC (Candida albicans [7]): 0.125 µg/mL
- MIC (Candida tropicalis [10]): 0.063 µg/mL
- MIC (Pichia kudriavzevii [11]): 4 µg/mL

Structure (SMILES): Cc1c(-c2ccccc2)c(N2CC[C@H](N(C)C)C2)c2oc(C3=CCCC3)nc2c1C#N
- MIC (Pichia kudriavzevii [1]): 16 µg/mL (≈ 38.8 µM)
- MIC (Nakaseomyces glabratus [2]): 0.5 µg/mL (≈ 1.21 µM)
- MIC (Candida tropicalis [3]): 1 µg/mL (≈ 2.42 µM)
- solubility [4]: < 2 µg/mL
- logD [5]: 5.2
- MIC (Candida albicans [6]): 4 µg/mL (≈ 9.7 µM)
- MIC (Candida albicans [7]): 4 µg/mL (≈ 9.7 µM)

Structure (SMILES): CN(C)[C@H]1CCN(c2c(-c3ccccc3)cc(C#N)c3oc(C(C)(C)C)cc23)C1
- remaining at 0.5 h, 1 µM [12]: 20%
- MIC (Nakaseomyces glabratus [8]): > 4 µg/mL
- solubility [4]: < 2 µg/mL
- logD [5]: 5.4
- MIC (Saccharomyces cerevisiae): 2 µg/mL (≈ 5.16 µM)
- MIC (Candida albicans [9]): > 4 µg/mL
- MIC (Candida tropicalis [10]): 4 µg/mL (≈ 10.3 µM)
- MIC (Pichia kudriavzevii [11]): > 4 µg/mL

Structure (SMILES): Cc1c(-c2ccccc2)c(N2CC[C@H](N(C)C)C2)c2[nH]c(C(C)(C)C)nc2c1C#N
- remaining at 0.5 h, 1 µM [12]: 21%
- MIC (Nakaseomyces glabratus [8]): 0.5 µg/mL (≈ 1.25 µM)
- solubility [4]: 8 µg/mL (≈ 19.9 µM)
- logD [5]: 4.7
- MIC (Saccharomyces cerevisiae): 0.5 µg/mL (≈ 1.25 µM)
- MIC (Candida albicans [9]): 4 µg/mL (≈ 9.96 µM)
- MIC (Candida tropicalis [10]): 2 µg/mL (≈ 4.98 µM)
- MIC (Pichia kudriavzevii [11]): > 16 µg/mL
